Experimental data reported in paper PMC3608840 (Journal of biomolecular screening, 2012).

Assays:
[1] = target: T1, mPAP (Mus musculus, UniProt Q8CE08); test: Fluorogenic; format: biochemical
T1 sequence (Q8CE08 32-381): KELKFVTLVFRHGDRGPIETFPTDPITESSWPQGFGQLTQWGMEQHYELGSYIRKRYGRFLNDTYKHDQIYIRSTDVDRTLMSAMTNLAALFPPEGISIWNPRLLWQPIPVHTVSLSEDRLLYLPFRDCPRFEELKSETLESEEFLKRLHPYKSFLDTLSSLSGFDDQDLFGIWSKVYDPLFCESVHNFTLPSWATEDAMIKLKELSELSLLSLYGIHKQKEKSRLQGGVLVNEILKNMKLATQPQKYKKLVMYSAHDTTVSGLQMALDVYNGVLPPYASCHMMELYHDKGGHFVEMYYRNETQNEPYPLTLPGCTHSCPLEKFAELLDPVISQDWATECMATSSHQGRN

[2] = system: pAP; test: Fluorogenic; format: biochemical, potato
Outline: (§1)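 Bovine ALP (5 pM final; 50 mM Tris-HCl pH 8.0) or potato acid phosphatase (1.5 nM final; 50 mM sodium acetate pH 5.3), each buffer with 0.01% Tween-20, or human PTP-1B. 12-point in-plate compound series, 15 min room-temperature preincubation with enzyme, then 100 μM DiFMUP final. Fluorescence (ex 340/em 450 nm) read each min for 3 min. Change normalized to enzyme and no-enzyme controls, sigmoidal dose-response fit.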

[3] = target: T1, mPAP; test: 5′-AMP hydrolysis; format: biochemical; conditions: for Normalized inhibition of mPAP, 5′-AMP hydrolysis (in words): compound at 100 μM
[4] = target: T2, hPAP (Homo sapiens, UniProt P15309); test: Fluorogenic; format: biochemical
T2 sequence (P15309 33-386): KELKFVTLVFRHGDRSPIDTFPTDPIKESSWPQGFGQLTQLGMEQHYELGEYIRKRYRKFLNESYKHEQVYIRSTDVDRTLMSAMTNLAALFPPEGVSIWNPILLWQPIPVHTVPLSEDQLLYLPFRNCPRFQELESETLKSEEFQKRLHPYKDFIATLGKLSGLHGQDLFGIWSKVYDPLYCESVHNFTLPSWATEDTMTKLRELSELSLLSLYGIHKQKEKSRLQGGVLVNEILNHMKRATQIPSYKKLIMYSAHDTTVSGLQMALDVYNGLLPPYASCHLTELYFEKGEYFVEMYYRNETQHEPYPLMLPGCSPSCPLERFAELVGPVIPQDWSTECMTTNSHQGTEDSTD

[5] = system: ALP; test: 5′-AMP hydrolysis; format: biochemical, bovine; conditions: for ALP 5′-AMP Hydrolysis IC50: 100 μM AMP
[6] = system: ALP; test: Fluorogenic; format: biochemical, bovine; conditions: for ALP Fluorogenic Assay IC50: DiFMUP substrate, pH 8.0
Outline: as §1

[7] = target: T2, hPAP; test: 5′-AMP hydrolysis; format: biochemical
[8] = system: transmembrane PAP; test: Cell-based calcium mobilization assay of AMP hydrolysis by transmembrane PAP; conditions: HEK293 cells expressing hA2B + Gαq-s5 + transmembrane PAP, 1 mM AMP
[9] = target: T3, PTP (Homo sapiens, UniProt P18031); test: Fluorogenic assay, Protein Tyrosine Phosphatase-1B; format: biochemical; conditions: data not shown
T3 sequence (P18031 1-435): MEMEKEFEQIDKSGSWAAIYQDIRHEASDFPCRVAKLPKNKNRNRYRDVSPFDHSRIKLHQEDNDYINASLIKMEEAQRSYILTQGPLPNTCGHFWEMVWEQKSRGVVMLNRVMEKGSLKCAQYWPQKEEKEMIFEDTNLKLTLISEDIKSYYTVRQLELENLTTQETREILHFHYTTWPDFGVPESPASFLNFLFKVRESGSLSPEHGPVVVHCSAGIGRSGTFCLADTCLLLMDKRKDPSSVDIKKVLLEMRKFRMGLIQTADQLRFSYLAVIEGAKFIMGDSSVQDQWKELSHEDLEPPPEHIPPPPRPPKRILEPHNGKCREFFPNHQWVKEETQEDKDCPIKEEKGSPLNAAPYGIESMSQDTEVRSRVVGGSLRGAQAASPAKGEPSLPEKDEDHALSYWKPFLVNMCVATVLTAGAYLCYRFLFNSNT
Outline: as §1

[10] = target: T4, A2B adenosine receptor (Homo sapiens, UniProt P29275); test: A2B receptor activation by adenosine in calcium mobilization assay; format: cell-based; conditions: BABPA 5 μM, pCPT-cAMP 100 μM; 1 mM adenosine as ligand
T4 sequence (P29275 1-332): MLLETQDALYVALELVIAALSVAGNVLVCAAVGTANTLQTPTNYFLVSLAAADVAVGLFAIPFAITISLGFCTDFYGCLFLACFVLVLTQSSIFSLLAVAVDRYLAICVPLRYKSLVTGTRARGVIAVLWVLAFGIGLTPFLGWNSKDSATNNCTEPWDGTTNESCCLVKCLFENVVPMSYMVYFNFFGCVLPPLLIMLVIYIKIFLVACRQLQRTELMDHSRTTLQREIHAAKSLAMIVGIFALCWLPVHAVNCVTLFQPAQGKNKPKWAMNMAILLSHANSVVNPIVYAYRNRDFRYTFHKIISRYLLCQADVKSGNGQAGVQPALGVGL

[11] = system: equilibrative nucleoside transporter 1 (ENT1); conditions: cited from earlier work
[12] = system: PAP; conditions: cited from earlier work
[13] = system: HEK293 cells; test: Cell killing in the cell-based calcium mobilization assay
[14] = read-out: hPAP Fluorogenic Assay IC50, DiFMUP substrate, pH 7.0
[15] = read-out: hPAP 5′-AMP Hydrolysis IC50, 400 μM AMP, pH 7.0

COc1ccc2c(c1)c(CC(=O)O)c(C)n2Cc1ccc(Cl)cc1 [compound 17, 1-(4-Chlorobenzyl)-5-methoxy-2-methylindole-3-acetic acid]
mPAP Fluorogenic Assay IC50 ([1]; DiFMUP substrate, pH 7.0): Inactive
pAP Fluorogenic Assay IC50 ([2]; DiFMUP substrate, pH 5.3): Inactive
mPAP 5′-AMP Hydrolysis IC50 ([3]; 1 mM AMP, pH 7.0): Inactive
Normalized inhibition of mPAP, 5′-AMP hydrolysis (in words) [3]: did not inhibit
IC50 [4, 14]: 39.8 µM
ALP 5′-AMP Hydrolysis IC50 [5]: Inactive
ALP Fluorogenic Assay IC50 [6]: Inactive
IC50 [7, 15]: 46.3 µM

Nc1nc2c(nc(Sc3ccc(Cl)cc3)n2[C@@H]2O[C@@H]3COP(=O)(O)O[C@H]3[C@H]2O)c(=O)[nH]1 [pCPT-cGMP, 8-(4-chlorophenylthio) cGMP]
IC50 ([1]; read-out: IC50 mouse secretory PAP, fluorogenic substrate): 49.7 µM
Inhibition of pAP, fluorogenic substrate (in words) [2]: Neither pCPT-cAMP nor pCPT-cGMP inhibited
Inhibition of mouse secretory PAP in vitro using AMP as substrate (in words) ([3]; pH 7.0): inhibited
Inhibition of hydrolysis of AMP to adenosine by transmembrane PAP (in words) [8]: inhibited
IC50 ([4]; read-out: IC50 human secretory PAP, fluorogenic substrate): 31.1 µM
Inhibition of PTP, fluorogenic substrate (in words) [9]: Neither pCPT-cAMP nor pCPT-cGMP inhibited
Inhibition of ALP, fluorogenic substrate (in words) [6]: Neither pCPT-cAMP nor pCPT-cGMP inhibited
Inhibition of human secretory PAP in vitro using AMP as substrate (in words) ([7]; pH 7.0): inhibited

Nc1ncnc2c1nc(Sc1ccc(Cl)cc1)n2C1OC2COP(=O)(O)O[C@H]2C1O (stereo in doubt) [compound 21, 8-(4-Chlorophenylthio)-cAMP sodium]
IC50 ([1]; read-out: mPAP Fluorogenic Assay IC50, DiFMUP substrate, pH 7.0): 35.5 µM
Inhibition of pAP, fluorogenic substrate (in words) [2]: Neither pCPT-cAMP nor pCPT-cGMP inhibited
pAP Fluorogenic Assay IC50 ([2]; DiFMUP substrate, pH 5.3): Inactive
IC50 ([3]; read-out: mPAP 5′-AMP Hydrolysis IC50, 1 mM AMP, pH 7.0): 20.2 µM
Inhibition of hydrolysis of AMP to adenosine by transmembrane PAP (in words) [8]: dose-dependently inhibited
IC50 [4, 14]: 39.8 µM
Block of A2B receptor activation by adenosine (in words) [10]: did not block
Block of ENT1 (in words) [11]: blocked
ALP 5′-AMP Hydrolysis IC50 [5]: Inactive
Inhibition of PTP, fluorogenic substrate (in words) [9]: Neither pCPT-cAMP nor pCPT-cGMP inhibited
Inhibition of ALP, fluorogenic substrate (in words) [6]: Neither pCPT-cAMP nor pCPT-cGMP inhibited
ALP Fluorogenic Assay IC50 [6]: Inactive
IC50 [7, 15]: 5.66 µM

O=P(O)(O)C(NCc1ccccc1)c1ccccc1 (stereo not drawn) [BABPA, α-Benzylaminobenzylphosphonic acid]
IC50 ([1]; read-out: IC50 mPAP, fluorogenic assay, positive control, DiFMUP substrate): 0.0206 µM
Inhibition of hydrolysis of AMP to adenosine by transmembrane PAP (in words) [8]: dose-dependently inhibited
IC50 ([4]; read-out: IC50 hPAP, fluorogenic assay, positive control, DiFMUP substrate): 0.00497 µM
Block of A2B receptor activation by adenosine (in words) [10]: did not block
Inhibition of PAP (potency in words) [12]: low nanomolar range

CCCCCCC(C)(C)c1ccc([C@@H]2C[C@H](O)CC[C@H]2CCCO)c(O)c1 [compound 96, CP-55940]
IC50 [1]: 15.8 µM
IC50 ([2]; read-out: pAP Fluorogenic Assay IC50, DiFMUP substrate, pH 5.3): 39.8 µM
mPAP 5′-AMP Hydrolysis IC50 ([3]; 1 mM AMP, pH 7.0): Inactive
Normalized inhibition of mPAP, 5′-AMP hydrolysis (in words) [3]: did not inhibit
IC50 [4]: 31.6 µM
ALP 5′-AMP Hydrolysis IC50 [5]: Inactive
ALP Fluorogenic Assay IC50 [6]: Inactive
hPAP 5′-AMP Hydrolysis IC50 ([7]; 400 μM AMP, pH 7.0): Inactive

CCn1cc(C(=O)O)c(=O)c2ccc(C)nc21 [compound 77, Nalidixic acid sodium]
IC50 [1]: 2.8 µM
pAP Fluorogenic Assay IC50 ([2]; DiFMUP substrate, pH 5.3): Inactive
IC50 [3]: 20.6 µM
IC50 [4]: 28.2 µM
ALP 5′-AMP Hydrolysis IC50 [5]: Inactive
ALP Fluorogenic Assay IC50 [6]: Inactive
IC50 [7]: 20.5 µM

O=C([O-])[C@H](O)[C@@H](O)C(=O)[O-].[Na+].[Na+] [L-(+)-tartrate]
Inhibition of mPAP, 5′-AMP hydrolysis (in words) ([3]; 10 mM): inhibited
Inhibition of ALP, 5′-AMP hydrolysis (in words) ([5]; 10 mM): did not inhibit
Inhibition of hPAP, 5′-AMP hydrolysis (in words) ([7]; 10 mM): inhibited

O=C(O)c1nn(Cc2ccc(Cl)cc2Cl)c2ccccc12 [compound 9, Lonidamine]
mPAP Fluorogenic Assay IC50 ([1]; DiFMUP substrate, pH 7.0): Inactive
pAP Fluorogenic Assay IC50 ([2]; DiFMUP substrate, pH 5.3): Inactive
IC50 [3]: 31.1 µM
Cell killing (in words) [13]: killed the cells
IC50 [4]: 50.1 µM
ALP 5′-AMP Hydrolysis IC50 [5]: Inactive
ALP Fluorogenic Assay IC50 [6]: Inactive
IC50 [7]: 15.5 µM

O=c1c(O)c(-c2ccc(O)c(O)c2)oc2cc(O)cc(O)c12 [compound 70, Quercetin]
mPAP Fluorogenic Assay IC50 ([1]; DiFMUP substrate, pH 7.0): Inactive
pAP Fluorogenic Assay IC50 ([2]; DiFMUP substrate, pH 5.3): Inactive
mPAP 5′-AMP Hydrolysis IC50 ([3]; 1 mM AMP, pH 7.0): Inactive
Normalized inhibition of mPAP, 5′-AMP hydrolysis (in words) [3]: did not inhibit
IC50 [4]: 31.6 µM
ALP 5′-AMP Hydrolysis IC50 [5]: Inactive
ALP Fluorogenic Assay IC50 [6]: Inactive
hPAP 5′-AMP Hydrolysis IC50 ([7]; 400 μM AMP, pH 7.0): Inactive

CCCOc1ccc2ccccc2c1/C=C/c1nc(O)c([N+](=O)[O-])c(=O)[nH]1 [Compound 49, 6-hydroxy-5-nitro-2-[(E)-2-(2-propoxy-naphthalen-1-yl)-vinyl]-3H-pyrimidin-4-one]
IC50 [3]: 42.9 µM
Inhibition of ALP, 5′-AMP hydrolysis (in words) ([5]; compound at 100 μM): did not inhibit
IC50 [7]: 2.9 µM

O=c1c(O)c(-c2cc(O)c(O)c(O)c2)oc2cc(O)cc(O)c12 [compound 97, Myricetin]
pAP Fluorogenic Assay IC50 ([2]; DiFMUP substrate, pH 5.3): Inactive
IC50 [4]: 44.7 µM
ALP 5′-AMP Hydrolysis IC50 [5]: Inactive
ALP Fluorogenic Assay IC50 [6]: Inactive
IC50 [7]: 26.5 µM

Clc1ccc(C(c2ccc(Cl)cc2)n2cc[n+](CC(OCc3ccc(Cl)cc3Cl)c3ccc(Cl)cc3Cl)c2)cc1 (stereo not drawn) [compound 29, Calmidazolium chloride]
IC50 [1]: 39.8 µM
pAP Fluorogenic Assay IC50 ([2]; DiFMUP substrate, pH 5.3): Inactive
IC50 [3]: 11.6 µM
Cell killing (in words) [13]: killed the cells
IC50 [4]: 44.7 µM
ALP 5′-AMP Hydrolysis IC50 [5]: Inactive
ALP Fluorogenic Assay IC50 [6]: Inactive
IC50 [7]: 1.48 µM
